# Records with an inconclusive call do not appear.
# Test system: S. cerevisiae W303 JC-1 mitochondrial potential, flow cytometry
# Experiment: JC-1 mitochondrial potential loss in yeast – flow cytometry, single point, dry powder, mechanism study for C. glabrata antifungal project (AID 624068)
# Conditions: at 1 µM; active compounds read high
# Procedure, shortened: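 Signal: JC-1 flow cytometry, 488 nm excitation; Test system: S. cerevisiae W303-1a yeast; Benchmarks: antimycin A 10 µM plus negative controls for calibration; Schedule: 90 min pre-growth at 30 °C, 4 h compound exposure.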
smiles,measurement,value
CCOC(=O)N1C(=O)C2(CCCCC2)N(c2ccc(C)cc2)C1=S,mitochondrial depolarization score,27.8
